The results in this text go back to ChEMBL document CHEMBL2021895 (Eur J Med Chem, 2012).

pIC50: −log10 of the molar value.

One experiment concerns HCT-116. In words: Cytotoxicity against human HCT116 cells after 72 hrs using resazurin dye by microtiter plate fluorimeter analysis. Type of experiment: functional. To be noted: HCT-116, 72 h. (Alamar Blue is a resazurin reagent that responds to reducing activity.)
The nature of experiment [1]: Cytotoxicity against human H1299 cells after 72 hrs using resazurin dye by microtiter plate fluorimeter analysis. To be noted: NCI-H1299, 72 h. Type of experiment: functional.
Another experiment deals with MDA-MB-231. Put plainly: Cytotoxicity against human MDA-MB-231 cells after 72 hrs using resazurin dye by microtiter plate fluorimeter analysis. Type of experiment: functional. To be noted: MDA-MB-231, 72 h.
Another experiment deals with K562. In words: Cytotoxicity against human K562 cells after 72 hrs using resazurin dye by microtiter plate fluorimeter analysis. Type of experiment: functional. To be noted: K562, 72 h.
Experiment [2] can be described thus: Inhibition of sheep brain tubulin polymerization using DAPI by fluorescence assay. Also on record: species or system Ovis aries. Put shortly:
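Tubulin purified by two assembly–disassembly cycles, in 0.1 M MES, 0.5 mM MgCl2, 1 mM EGTA, 1 mM GTP, pH 6.6 (about 2-3 mg/mL). Assembly followed by DAPI fluorescence at 37°C.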

`C=C(c1ccc(OC)c(O)c1)c1cc(OC)c(OC)c(OC)c1`: the 50% growth inhibitory concentration (GI50) – broadly, the concentration at which growth is held to half of that of the control – with HCT-116 is 3 nM; in experiment [1] it was 3 nM; with MDA-MB-231, 4 nM; in the experiment with K562, 5 nM. Further, the pIC50 (as a rule, the IC50 on a negative log10 scale, so that one unit is a factor of ten) in experiment [2] was 5.66.

Take `COc1ccc(/C=C\c2cc(OC)c(OC)c(OC)c2)cc1O` [COMBRETASTATIN A4]: the concentration for 50% growth inhibition (GI50) with HCT-116 was found to be 2 nM; in experiment [1], 5 nM; in the experiment with MDA-MB-231, 3 nM; in the experiment on K562, 4 nM.
